# Laboratory results as given in ChEMBL document CHEMBL3232759, “Hepatoprotective effects of triterpenoids from Ganoderma cochlear” (J Nat Prod, 2014).
# How the values were obtained:
# HepG2 [1] = assay: Hepatoprotective activity against H2O2-induced human HepG2 cells assessed as reduction in ALT level at 32.85 uM after 24 hrs (reference value: 23.22 +/- 1.22 U/L); format: functional
# In short: (§1)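 HepG2 cells in log phase seeded at 1 × 10^4 cells/well and held 24 h at 37 °C. Exposed to 3.2 mM H2O2 for 2 h at 37 °C, then to test compound in medium with DMSO for 24 h. ALT or AST read directly in the supernatant. Controls: DMSO-only cells and H2O2-only model. Test concentrations kept within each compound's MTT-determined maximum nontoxic level. Mean ± SD, n = 3; paired-sample test.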
# HepG2 [2] = assay: Hepatoprotective activity against H2O2-induced human HepG2 cells assessed as reduction in ALT level at 16.43 uM after 24 hrs (reference value: 23.22 +/- 1.22 U/L); format: functional; in short: as §1
# HepG2 [3] = assay: Hepatoprotective activity against H2O2-induced human HepG2 cells assessed as reduction in ALT level at 65.70 uM after 24 hrs (reference value: 23.22 +/- 1.22 U/L); format: functional; in short: as §1
# HepG2 [4] = assay: Hepatoprotective activity against H2O2-induced human HepG2 cells assessed as reduction in AST level at 32.85 uM after 24 hrs (reference value: 32.36 +/- 0.79 U/L); format: functional; in short: as §1
# HepG2 [5] = assay: Hepatoprotective activity against H2O2-induced human HepG2 cells assessed as reduction in AST level at 65.70 uM after 24 hrs (reference value: 32.36 +/- 0.79 U/L); format: functional; in short: as §1
# HepG2 [6] = assay: Hepatoprotective activity against H2O2-induced human HepG2 cells assessed as reduction in AST level at 16.43 uM after 24 hrs (reference value: 32.36 +/- 0.79 U/L); format: functional; in short: as §1
# [7] = Cytotoxicity against human HepG2 cells after 96 hrs by MTT assay; format: cell-based; conditions: read-out: MTD
# In short: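 HepG2 cells seeded at 1 × 10^4 cells/well in MEM + 10% FBS, 24 h at 37 °C. Compounds diluted from DMSO stocks into MEM with 2% FBS (6.25, 12.5, 25, 50, 100, 200, 400 μM), DMSO kept below 1% (v/v). Added to monolayer; MTT read at OD570 after 96 h. % inhibition vs DMSO control; maximum nontoxic concentration determined.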
# HepG2 [8] = assay: Hepatoprotective activity against H2O2-induced human HepG2 cells assessed as reduction in AST level at 29.95 uM after 24 hrs (reference value: 32.36 +/- 0.79 U/L); format: functional; in short: as §1
# HepG2 [9] = assay: Hepatoprotective activity against H2O2-induced human HepG2 cells assessed as reduction in ALT level at 29.95 uM after 24 hrs (reference value: 23.22 +/- 1.22 U/L); format: functional; in short: as §1
# HepG2 [10] = assay: Hepatoprotective activity against H2O2-induced human HepG2 cells assessed as reduction in AST level at 59.90 uM after 24 hrs (reference value: 32.36 +/- 0.79 U/L); format: functional; in short: as §1
# HepG2 [11] = assay: Hepatoprotective activity against H2O2-induced human HepG2 cells assessed as reduction in AST level at 14.98 uM after 24 hrs (reference value: 32.36 +/- 0.79 U/L); format: functional; in short: as §1
# HepG2 [12] = assay: Hepatoprotective activity against H2O2-induced human HepG2 cells assessed as reduction in ALT level at 14.98 uM after 24 hrs (reference value: 23.22 +/- 1.22 U/L); format: functional; in short: as §1
# HepG2 [13] = assay: Hepatoprotective activity against H2O2-induced human HepG2 cells assessed as reduction in ALT level at 59.90 uM after 24 hrs (reference value: 23.22 +/- 1.22 U/L); format: functional; in short: as §1
# HepG2 [14] = assay: Hepatoprotective activity against H2O2-induced human HepG2 cells assessed as reduction in AST level at 4.60 uM after 24 hrs (reference value: 32.36 +/- 0.79 U/L); format: functional; in short: as §1
# HepG2 [15] = assay: Hepatoprotective activity against H2O2-induced human HepG2 cells assessed as reduction in AST level at 18.40 uM after 24 hrs (reference value: 32.36 +/- 0.79 U/L); format: functional; in short: as §1
# HepG2 [16] = assay: Hepatoprotective activity against H2O2-induced human HepG2 cells assessed as reduction in ALT level at 9.20 uM after 24 hrs (reference value: 23.22 +/- 1.22 U/L); format: functional; in short: as §1
# HepG2 [17] = assay: Hepatoprotective activity against H2O2-induced human HepG2 cells assessed as reduction in ALT level at 18.40 uM after 24 hrs (reference value: 23.22 +/- 1.22 U/L); format: functional; in short: as §1
# HepG2 [18] = assay: Hepatoprotective activity against H2O2-induced human HepG2 cells assessed as reduction in AST level at 9.20 uM after 24 hrs (reference value: 32.36 +/- 0.79 U/L); format: functional; in short: as §1
# HepG2 [19] = assay: Hepatoprotective activity against H2O2-induced human HepG2 cells assessed as reduction in ALT level at 4.60 uM after 24 hrs (reference value: 23.22 +/- 1.22 U/L); format: functional; in short: as §1
# HepG2 [20] = assay: Hepatoprotective activity against H2O2-induced human HepG2 cells assessed as reduction in ALT level at 15.5 uM after 24 hrs (reference value: 23.22 +/- 1.22 U/L); format: functional; in short: as §1
# HepG2 [21] = assay: Hepatoprotective activity against H2O2-induced human HepG2 cells assessed as reduction in AST level at 7.75 uM after 24 hrs (reference value: 32.36 +/- 0.79 U/L); format: functional; in short: as §1
# HepG2 [22] = assay: Hepatoprotective activity against H2O2-induced human HepG2 cells assessed as reduction in AST level at 3.88 uM after 24 hrs (reference value: 32.36 +/- 0.79 U/L); format: functional; in short: as §1
# HepG2 [23] = assay: Hepatoprotective activity against H2O2-induced human HepG2 cells assessed as reduction in AST level at 15.5 uM after 24 hrs (reference value: 32.36 +/- 0.79 U/L); format: functional; in short: as §1
# HepG2 [24] = assay: Hepatoprotective activity against H2O2-induced human HepG2 cells assessed as reduction in ALT level at 3.88 uM after 24 hrs (reference value: 23.22 +/- 1.22 U/L); format: functional; in short: as §1
# HepG2 [25] = assay: Hepatoprotective activity against H2O2-induced human HepG2 cells assessed as reduction in ALT level at 7.75 uM after 24 hrs (reference value: 23.22 +/- 1.22 U/L); format: functional; in short: as §1
structure (smiles),measurement,setting,value
C[C@H]1C(=O)CC[C@@H]2[C@]1(C)CC[C@H]1[C@@]2(C)CC[C@@]2(C)[C@@H]3CC(C)(C)CC[C@]3(C)CC[C@]12C [FRIEDELINE],Activity,HepG2 [1],18.27 U/L
same,Activity,HepG2 [2],18.92 U/L
same,Activity,HepG2 [3],16.06 U/L
same,Activity,HepG2 [4],25.43 U/L
same,Activity,HepG2 [5],19.09 U/L
same,Activity,HepG2 [6],29.45 U/L
same,MNTC at 96 h,[7],15 µM
C=C(C)[C@@H]1C[C@H](O)C2=C(C(=O)C[C@]3(C)[C@@H]([C@H](C)CCC(=O)OC)CC[C@@]23C)[C@@]1(C)CCC(=O)OC,Activity,HepG2 [8],26.77 U/L
same,Activity,HepG2 [9],18.51 U/L
same,Activity,HepG2 [10],22.11 U/L
same,Activity,HepG2 [11],28.28 U/L
same,Activity,HepG2 [12],19.32 U/L
same,Activity,HepG2 [13],17.81 U/L
same,MNTC at 96 h,[7],59.9 µM
C=C(C)[C@@H]1C[C@@H]2O[C@@]1(CCC(=O)O)CC1=C2[C@]2(C)CC[C@H]([C@H](C)CCC(=O)OC)[C@@]2(C)CC1=O,MNTC at 96 h,[7],74.6 µM
C=C(C)[C@@H]1C[C@H](O)C2=C(C(=O)C[C@]3(C)[C@@H]([C@H](C)CCC(=O)O)CC[C@@]23C)[C@@]1(C)CCC(=O)O,Activity,HepG2 [14],30.38 U/L
same,Activity,HepG2 [15],20.66 U/L
same,Activity,HepG2 [16],20.2 U/L
same,Activity,HepG2 [17],20.84 U/L
same,Activity,HepG2 [18],23.8 U/L
same,Activity,HepG2 [19],19.61 U/L
same,MNTC at 96 h,[7],65.7 µM
CC(C)=CC[C@H](O)[C@@H](C)[C@H]1CC[C@@]2(C)C3=CC[C@H]4C(C)(C)[C@@H](O)CC[C@]4(C)C3=CC[C@]12C,MNTC at 96 h,[7],150 µM
C=C(C)[C@@H]1C[C@H](O)C2=C(C(=O)C[C@]3(C)[C@@H]([C@H](C)CCC(=O)OC)CC[C@@]23C)[C@@]1(C)CCC(=O)O,MNTC at 96 h,[7],15.5 µM
C=C(C)[C@@H]1C[C@H](O)C2=C(C(=O)C[C@]3(C)[C@@H]([C@H](C)CCC(=O)O)CC[C@@]23C)[C@@]1(C)CCC(=O)OC,Activity,HepG2 [20],19.73 U/L
same,Activity,HepG2 [21],26.54 U/L
same,Activity,HepG2 [22],28.23 U/L
same,Activity,HepG2 [23],26.19 U/L
same,Activity,HepG2 [24],21.01 U/L
same,Activity,HepG2 [25],19.32 U/L
same,MNTC at 96 h,[7],18.4 µM
